Assay results collected from several papers.
Protocols differ between the studies behind these lines.

| SMILES | cell line | test | setting | endpoint | result |
| --- | --- | --- | --- | --- | --- |
| COc1cc2c3c(n(CCCN4CCOCC4)c(=O)c2cc1OC)-c1cc2c(cc1C3=O)OCO2 | P388 | cell growth or viability | 72 h | IC50 | 0.154 µg/mL |
| C1COCCN1.COc1ccc(/C=C\c2cc(I)c(OC)c(I)c2)cc1OP(=O)(O)O | MCF7 | cell growth or viability, SRB | 48 h | GI50 | 0.066 µg/mL |
| C=CC(=O)Nc1cc(Nc2nccc(-c3cn(C)c4ccccc34)n2)c(OC)cc1N(C)CCN(C)C | Calu-3 | cell growth or viability | 72 h | IC50 | 0.65 µM |
| O=c1ccc2ccc3occc3c2o1 | HEp-2 | cell growth or viability, WST-1 | 48 h | IC50 | 11.5 µM |
| COc1cc2c3c(n(CCCNCCO)c(=O)c2cc1OC)-c1cc2c(cc1C3=O)OCO2 | MCF7 | cell growth or viability, SRB | – | GI50 | < 0.01 µM |
| Cc1c2ccncc2c(C)c2c1[nH]c1ccccc12 | THP-1 | TNF-α release, inhibitor, ELISA | 17 h, LPS-stimulated | IC50 | 0.44 µM |
| N.N.[Cl][Pt][Cl] | MCF7 | cell growth or viability, SRB | – | EC50 | 3.6 µM |
| O=c1ccc2cc3ccoc3cc2o1 | HEp-2 | cell growth or viability, WST-1 | 48 h | IC50 | 20.5 µM |
| CCN1C(=O)SCC1C1(OC)CC2CC(CCC(C)C=CC=CCCC(C)=CC(=O)O2)O1 (centres unmarked) | MCF7 | cell growth or viability, MTT | 72 h | IC50 | 20.6 µM |
| CC(C)[C@@H]1NC(=O)[C@H](CO)NC(=O)[C@H](CO)NC(=O)[C@H](CO)N(C)C(=O)[C@H](CC(=O)O)NC(=O)[C@H](CO)NC(=O)[C@H](Cc2ccccc2)NC(=O)CSC[C@@H](C(=O)NCC(N)=O)NC(=O)[C@H](CC(N)=O)NC(=O)[C@H](CCCNC(=N)N)NC(=O)[C@H](C)NC(=O)[C@H](Cc2ccc(-c3ccccc3)cc2)NC(=O)[C@H](CC(N)=O)NC(=O)[C@@H]2CCCN2C1=O | SJSA-1 | cell growth or viability | – | EC50 | > 30 µM |
| COc1c2c(cc3c1OCO3)[C@]13C=C[C@H](OC)C[C@@H]1[N@](C2)C[C@H]3OC(=O)c1ccco1 | SAOS-2 | cell growth or viability, WST-1 | – | IC50 | > 10 µM |
